Assays:
[1] = target: Adrenergic receptor alpha-2 (Rattus norvegicus) (UniProt P22086+P19328+P22909); test: Clonidine antagonistic activity against alpha-2 adrenergic receptor in isolated, field -simulated vas deferens from rats; assay type: functional
Summary of the method: (§1)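 Field-stimulated vas deferens from Sprague-Dawley rats (250-350 g). pA2 estimated from one or two test-compound concentrations, with at least three tissues per concentration. Agonist challenged was clonidine for α2 and methoxamine for α1.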

[2] = target: T1, Adrenergic receptor alpha-1 (Rattus norvegicus, UniProt P15823+P23944+P43140); test: Methoxamine antagonistic activity against alpha-1 adrenergic receptor in isolated, field -simulated vas deferens from rats; assay type: functional, tissue-based; summary of the method: as §1
T1 sequence (P15823 whole entry): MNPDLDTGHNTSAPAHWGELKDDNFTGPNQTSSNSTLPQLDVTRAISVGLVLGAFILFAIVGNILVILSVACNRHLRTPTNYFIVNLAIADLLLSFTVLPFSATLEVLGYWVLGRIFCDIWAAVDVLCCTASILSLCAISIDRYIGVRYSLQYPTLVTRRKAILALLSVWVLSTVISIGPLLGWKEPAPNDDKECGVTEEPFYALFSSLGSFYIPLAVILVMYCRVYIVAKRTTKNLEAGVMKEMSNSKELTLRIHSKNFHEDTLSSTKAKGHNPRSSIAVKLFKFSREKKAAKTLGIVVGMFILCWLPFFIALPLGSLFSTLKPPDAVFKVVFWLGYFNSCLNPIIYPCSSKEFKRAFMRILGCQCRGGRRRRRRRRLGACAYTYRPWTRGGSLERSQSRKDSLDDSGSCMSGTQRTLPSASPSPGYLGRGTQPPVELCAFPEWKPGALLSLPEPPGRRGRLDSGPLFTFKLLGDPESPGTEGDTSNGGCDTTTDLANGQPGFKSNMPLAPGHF
T1 sequence (P23944 whole entry): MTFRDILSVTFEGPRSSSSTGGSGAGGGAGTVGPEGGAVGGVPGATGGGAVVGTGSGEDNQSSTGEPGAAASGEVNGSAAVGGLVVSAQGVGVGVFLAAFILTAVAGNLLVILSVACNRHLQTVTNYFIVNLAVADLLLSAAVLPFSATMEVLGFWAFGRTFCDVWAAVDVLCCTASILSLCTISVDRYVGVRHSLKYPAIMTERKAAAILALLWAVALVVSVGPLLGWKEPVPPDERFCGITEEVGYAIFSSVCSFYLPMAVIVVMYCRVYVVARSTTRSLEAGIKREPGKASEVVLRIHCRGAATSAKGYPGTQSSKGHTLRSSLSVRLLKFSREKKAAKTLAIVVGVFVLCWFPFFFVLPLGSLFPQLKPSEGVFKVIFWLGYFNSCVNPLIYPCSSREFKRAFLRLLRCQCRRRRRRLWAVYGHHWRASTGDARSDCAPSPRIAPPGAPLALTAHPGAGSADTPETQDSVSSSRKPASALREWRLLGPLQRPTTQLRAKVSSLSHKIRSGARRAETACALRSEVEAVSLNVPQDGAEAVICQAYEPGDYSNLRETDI
T1 sequence (P43140 whole entry): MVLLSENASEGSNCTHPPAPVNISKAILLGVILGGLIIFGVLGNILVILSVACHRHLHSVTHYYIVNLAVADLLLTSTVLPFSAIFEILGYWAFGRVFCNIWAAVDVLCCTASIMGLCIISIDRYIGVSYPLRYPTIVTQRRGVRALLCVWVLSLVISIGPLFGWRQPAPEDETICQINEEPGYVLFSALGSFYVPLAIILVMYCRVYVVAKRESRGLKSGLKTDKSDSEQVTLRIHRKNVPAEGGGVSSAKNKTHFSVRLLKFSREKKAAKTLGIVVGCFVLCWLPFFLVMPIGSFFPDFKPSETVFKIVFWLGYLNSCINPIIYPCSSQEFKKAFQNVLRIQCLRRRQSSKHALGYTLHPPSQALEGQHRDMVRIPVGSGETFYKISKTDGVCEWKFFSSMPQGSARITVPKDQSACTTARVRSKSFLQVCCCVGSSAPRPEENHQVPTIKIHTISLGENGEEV

[3] = target: T2, Adrenergic receptor alpha-2 (Rattus norvegicus, UniProt P22086+P19328+P22909); test: Agonistic activity against alpha alpha-2 adrenergic receptor in isolated, field -simulated vas deferens from rats; assay type: functional
T2 sequence (P22086 whole entry): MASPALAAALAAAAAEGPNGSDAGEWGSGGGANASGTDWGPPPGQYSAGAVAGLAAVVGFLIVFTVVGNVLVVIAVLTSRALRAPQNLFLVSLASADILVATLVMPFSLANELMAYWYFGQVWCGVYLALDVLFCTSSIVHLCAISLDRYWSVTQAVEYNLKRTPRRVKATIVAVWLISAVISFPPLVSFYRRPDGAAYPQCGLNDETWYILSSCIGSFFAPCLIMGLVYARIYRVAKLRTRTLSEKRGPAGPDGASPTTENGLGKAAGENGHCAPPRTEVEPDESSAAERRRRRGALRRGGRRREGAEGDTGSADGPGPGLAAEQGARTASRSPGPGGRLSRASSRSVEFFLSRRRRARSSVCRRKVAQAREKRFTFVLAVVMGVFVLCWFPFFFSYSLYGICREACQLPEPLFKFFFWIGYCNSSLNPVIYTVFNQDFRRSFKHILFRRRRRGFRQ
T2 sequence (P19328 whole entry): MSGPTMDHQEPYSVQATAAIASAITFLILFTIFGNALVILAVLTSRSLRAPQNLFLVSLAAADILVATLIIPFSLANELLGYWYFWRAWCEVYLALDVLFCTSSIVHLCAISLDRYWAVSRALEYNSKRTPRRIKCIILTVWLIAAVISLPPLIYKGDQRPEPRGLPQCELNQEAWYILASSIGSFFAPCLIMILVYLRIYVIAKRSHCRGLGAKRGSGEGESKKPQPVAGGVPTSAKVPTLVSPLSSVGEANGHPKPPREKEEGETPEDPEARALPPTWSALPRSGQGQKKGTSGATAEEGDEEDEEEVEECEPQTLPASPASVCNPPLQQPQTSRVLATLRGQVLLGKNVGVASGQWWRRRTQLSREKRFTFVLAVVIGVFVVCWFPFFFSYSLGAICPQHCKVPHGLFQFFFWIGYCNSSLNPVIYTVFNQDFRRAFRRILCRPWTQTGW
T2 sequence (P22909 whole entry): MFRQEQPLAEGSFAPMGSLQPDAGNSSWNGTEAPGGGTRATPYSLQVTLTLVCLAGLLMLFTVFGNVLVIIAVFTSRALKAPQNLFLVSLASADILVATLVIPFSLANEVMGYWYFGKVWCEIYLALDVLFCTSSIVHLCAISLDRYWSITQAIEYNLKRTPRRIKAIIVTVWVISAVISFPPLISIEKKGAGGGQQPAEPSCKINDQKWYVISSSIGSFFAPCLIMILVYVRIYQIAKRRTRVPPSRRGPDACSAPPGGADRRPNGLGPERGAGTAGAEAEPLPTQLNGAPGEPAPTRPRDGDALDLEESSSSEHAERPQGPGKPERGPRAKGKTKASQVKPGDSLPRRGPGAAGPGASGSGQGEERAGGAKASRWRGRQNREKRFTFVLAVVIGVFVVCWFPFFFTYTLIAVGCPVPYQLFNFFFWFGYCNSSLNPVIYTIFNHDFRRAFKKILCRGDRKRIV

[4] = target: T1, Adrenergic receptor alpha-1; test: Agonist activity against alpha-1 adrenergic receptor from rat vas deferens; assay type: functional
[5] = target: T3, Alpha-2A adrenergic receptor (Bos taurus, UniProt Q28838); test: Binding affinity against alpha-2 adrenergic receptor from calf cerebral cortex, using [3H]clonidine as the radioligand; assay type: tissue-based
T3 sequence (Q28838 whole entry): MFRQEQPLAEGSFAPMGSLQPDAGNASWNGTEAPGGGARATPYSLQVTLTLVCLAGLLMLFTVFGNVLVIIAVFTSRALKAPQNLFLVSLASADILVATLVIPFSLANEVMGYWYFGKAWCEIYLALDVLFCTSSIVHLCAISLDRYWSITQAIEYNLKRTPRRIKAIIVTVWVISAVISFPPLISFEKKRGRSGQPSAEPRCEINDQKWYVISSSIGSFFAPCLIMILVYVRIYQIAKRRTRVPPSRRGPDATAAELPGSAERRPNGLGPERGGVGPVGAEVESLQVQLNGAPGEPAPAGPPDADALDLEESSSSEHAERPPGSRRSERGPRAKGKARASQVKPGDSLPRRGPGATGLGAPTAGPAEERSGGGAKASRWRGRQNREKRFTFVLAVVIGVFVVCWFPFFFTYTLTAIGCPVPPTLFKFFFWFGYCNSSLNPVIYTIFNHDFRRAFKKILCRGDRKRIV

[6] = target: T2, Adrenergic receptor alpha-2; test: Agonistic activity against alpha-2 adrenergic receptor in isolated, field -simulated vas deferens from rats; assay type: functional
Summary of the method: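 Field-stimulated vas deferens from Sprague-Dawley rats (250-350 g), pretreated with prazosin (78 nM). α2 agonism scored as inhibition of stimulation-induced contractions. […] Agonist activity confirmed by complete reversal of the inhibition by rauwolscine (280 nM).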

Row | SMILES | pA2 [1] | pA2 [2] | EC50 [3] | EC50 [4] | Ki [5] | EC50 [6]
1 | Cc1ccc(N(CC2=NCCN2)c2cccc(O)c2)cc1 | 7.8 |  |  |  |  | 
2 | Cc1ccc(N(CC2=NCCN2)c2ccccc2)cc1 | 7.5 | 7.6 | > 1 µM | > 1 µM |  | 
3 | CCN(CC1=NCCN1)c1ccc(C)cc1 | 7.1 |  | > 1 µM | 1.6 µM | 0.014 µM | 
4 | Cc1ccc(N(C)CC2=NCCN2)cc1 | 7 |  | > 2 µM | 0.3 µM | 0.0033 µM | 
5 | Cc1ccc(N(CC2=NCCN2)C2CCCCC2)cc1 | 6.5 | 6 | > 1 µM | > 1 µM | 0.07 µM | 
6 | Oc1cccc(NCC2=NCCN2)c1 |  |  | 0.074 µM | 0.061 µM | 0.0071 µM | 
7 | Clc1ccccc1NCC1=NCCN1 |  |  |  | 0.05 µM |  | 0.053 µM
8 | Cc1ccc(NCC2=NCCN2)cc1 | 5.6 |  | > 2 µM | 0.34 µM | 0.014 µM | 

Reference: ChEMBL document CHEMBL1122419, “alpha-Adrenergic activities of some substituted 2-(aminomethyl)imidazolines” (J Med Chem, 1983)
